Data reported in ChEMBL document CHEMBL1149126, “3-phenyl-6-(2-pyridyl)methyloxy-1,2,4-triazolo[3,4-a]phthalazines and analogues: high-affinity gamma-aminobutyric acid-A benzodiazepine receptor ligands with alpha 2, alpha 3, and alpha 5-subtype binding selectivity over alpha 1” (J Med Chem, 2004).

Assays:
[1] = biological target: T1, GABA-A receptor; alpha-5/beta-3/gamma-2 (Homo sapiens) (UniProt P18507+P28472+P31644); experiment: Partial agonistic activity against GABA-A receptor alpha-5-beta-3-gamma-2 subunits; assay type: functional
[2] = biological target: T2, GABA-A receptor; alpha-3/beta-3/gamma-2 (Homo sapiens, UniProt P18507+P28472+P34903); experiment: Binding affinity for human GABA-A receptor alpha-3-beta-3-gamma-2 subunits in L(tk-) cells; assay type: cell-based
T2 sequence (P18507 whole entry): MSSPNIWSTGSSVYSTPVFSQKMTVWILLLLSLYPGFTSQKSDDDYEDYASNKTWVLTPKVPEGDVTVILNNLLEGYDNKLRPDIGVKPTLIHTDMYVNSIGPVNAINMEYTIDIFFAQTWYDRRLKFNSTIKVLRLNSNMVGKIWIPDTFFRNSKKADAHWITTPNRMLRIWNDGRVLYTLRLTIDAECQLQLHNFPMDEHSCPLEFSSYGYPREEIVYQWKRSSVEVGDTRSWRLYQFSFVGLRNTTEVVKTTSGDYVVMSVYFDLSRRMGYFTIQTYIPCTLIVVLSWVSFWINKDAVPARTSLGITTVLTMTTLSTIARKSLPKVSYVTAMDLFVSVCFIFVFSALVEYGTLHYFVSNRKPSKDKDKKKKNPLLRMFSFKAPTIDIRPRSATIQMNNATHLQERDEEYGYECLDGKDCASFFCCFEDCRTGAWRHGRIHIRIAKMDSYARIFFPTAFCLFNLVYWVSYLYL
T2 sequence (P28472 whole entry): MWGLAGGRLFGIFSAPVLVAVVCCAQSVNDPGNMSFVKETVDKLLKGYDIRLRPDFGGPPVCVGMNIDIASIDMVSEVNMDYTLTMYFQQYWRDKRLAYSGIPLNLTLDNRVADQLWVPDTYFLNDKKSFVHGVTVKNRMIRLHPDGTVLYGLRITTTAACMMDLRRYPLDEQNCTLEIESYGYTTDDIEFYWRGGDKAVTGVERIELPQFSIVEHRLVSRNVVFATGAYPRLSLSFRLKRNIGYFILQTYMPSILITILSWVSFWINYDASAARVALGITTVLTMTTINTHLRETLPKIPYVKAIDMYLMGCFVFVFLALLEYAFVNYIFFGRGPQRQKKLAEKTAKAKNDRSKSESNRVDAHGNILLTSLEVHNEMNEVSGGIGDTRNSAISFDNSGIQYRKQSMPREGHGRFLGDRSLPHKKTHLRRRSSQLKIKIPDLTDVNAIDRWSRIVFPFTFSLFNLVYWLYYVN
T2 sequence (P34903 whole entry): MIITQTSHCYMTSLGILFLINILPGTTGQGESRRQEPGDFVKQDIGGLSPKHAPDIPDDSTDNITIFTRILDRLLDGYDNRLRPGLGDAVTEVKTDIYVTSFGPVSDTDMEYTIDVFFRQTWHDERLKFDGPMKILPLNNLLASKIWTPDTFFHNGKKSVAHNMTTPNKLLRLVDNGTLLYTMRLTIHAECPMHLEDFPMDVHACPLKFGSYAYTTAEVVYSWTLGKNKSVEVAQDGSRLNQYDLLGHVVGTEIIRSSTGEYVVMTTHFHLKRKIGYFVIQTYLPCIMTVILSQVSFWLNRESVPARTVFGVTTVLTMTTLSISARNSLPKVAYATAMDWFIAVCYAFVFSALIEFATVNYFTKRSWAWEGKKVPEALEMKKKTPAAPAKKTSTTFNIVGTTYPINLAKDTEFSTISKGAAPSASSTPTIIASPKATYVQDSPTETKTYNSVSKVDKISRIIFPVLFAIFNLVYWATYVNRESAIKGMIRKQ

[3] = biological target: T3, GABA-A receptor; alpha-5/beta-3/gamma-2 (Homo sapiens, UniProt P18507+P28472+P31644); experiment: Binding affinity for human GABA-A receptor alpha-5-beta-3-gamma-2 subunits in L(tk-) cells; assay type: cell-based
T3 sequence (P18507 whole entry): T2 sequence (P18507 whole entry)
T3 sequence (P28472 whole entry): T2 sequence (P28472 whole entry)
T3 sequence (P31644 whole entry): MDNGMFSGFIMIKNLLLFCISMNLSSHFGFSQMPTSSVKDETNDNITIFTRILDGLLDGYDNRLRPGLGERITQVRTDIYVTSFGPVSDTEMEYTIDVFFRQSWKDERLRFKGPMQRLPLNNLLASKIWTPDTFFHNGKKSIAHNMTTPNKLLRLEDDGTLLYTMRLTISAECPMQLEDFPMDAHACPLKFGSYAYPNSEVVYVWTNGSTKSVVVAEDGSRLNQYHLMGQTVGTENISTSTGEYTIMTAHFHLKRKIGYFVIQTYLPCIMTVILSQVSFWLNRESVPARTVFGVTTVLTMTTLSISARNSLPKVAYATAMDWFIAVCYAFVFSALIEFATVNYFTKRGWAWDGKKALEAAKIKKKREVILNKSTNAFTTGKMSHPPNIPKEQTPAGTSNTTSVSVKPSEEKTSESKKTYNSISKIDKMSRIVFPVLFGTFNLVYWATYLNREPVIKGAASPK

[4] = biological target: T4, GABA-A receptor; alpha-1/beta-3/gamma-2 (Homo sapiens) (UniProt P14867+P18507+P28472); experiment: Inverse agonistic activity against GABA-A receptor alpha-1-beta-3-gamma-2 subunits; assay type: functional
[5] = biological target: T5, GABA-A receptor; alpha-2/beta-3/gamma-2 (Homo sapiens, UniProt P18507+P28472+P47869); experiment: Binding affinity for human GABA-A receptor alpha-2-beta-3-gamma-2 subunits in L(tk-) cells; assay type: cell-based
T5 sequence (P18507 whole entry): T2 sequence (P18507 whole entry)
T5 sequence (P28472 whole entry): T2 sequence (P28472 whole entry)
T5 sequence (P47869 whole entry): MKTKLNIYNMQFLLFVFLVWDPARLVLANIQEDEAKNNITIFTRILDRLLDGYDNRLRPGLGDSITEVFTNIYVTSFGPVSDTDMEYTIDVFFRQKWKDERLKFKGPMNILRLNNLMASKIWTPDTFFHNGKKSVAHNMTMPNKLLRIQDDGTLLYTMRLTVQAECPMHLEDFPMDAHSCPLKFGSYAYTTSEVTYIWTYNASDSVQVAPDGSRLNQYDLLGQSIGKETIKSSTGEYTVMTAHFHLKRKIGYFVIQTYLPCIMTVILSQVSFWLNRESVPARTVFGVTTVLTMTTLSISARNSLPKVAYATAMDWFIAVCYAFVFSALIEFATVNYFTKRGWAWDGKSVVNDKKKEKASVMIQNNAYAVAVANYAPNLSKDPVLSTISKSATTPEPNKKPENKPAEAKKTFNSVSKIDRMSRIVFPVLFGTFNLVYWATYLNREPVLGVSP

[6] = biological target: T6, GABA-A receptor; alpha-3/beta-3/gamma-2 (Homo sapiens) (UniProt P18507+P28472+P34903); experiment: Partial agonistic activity against GABA-A receptor alpha-3-beta-3-gamma-2
[7] = biological target: T7, GABA-A receptor; alpha-1/beta-3/gamma-2 (Homo sapiens, UniProt P14867+P18507+P28472); experiment: Binding affinity for human GABA-A receptor alpha-1-beta-3-gamma-2 subunits in L(tk-) cells
T7 sequence (P14867 whole entry): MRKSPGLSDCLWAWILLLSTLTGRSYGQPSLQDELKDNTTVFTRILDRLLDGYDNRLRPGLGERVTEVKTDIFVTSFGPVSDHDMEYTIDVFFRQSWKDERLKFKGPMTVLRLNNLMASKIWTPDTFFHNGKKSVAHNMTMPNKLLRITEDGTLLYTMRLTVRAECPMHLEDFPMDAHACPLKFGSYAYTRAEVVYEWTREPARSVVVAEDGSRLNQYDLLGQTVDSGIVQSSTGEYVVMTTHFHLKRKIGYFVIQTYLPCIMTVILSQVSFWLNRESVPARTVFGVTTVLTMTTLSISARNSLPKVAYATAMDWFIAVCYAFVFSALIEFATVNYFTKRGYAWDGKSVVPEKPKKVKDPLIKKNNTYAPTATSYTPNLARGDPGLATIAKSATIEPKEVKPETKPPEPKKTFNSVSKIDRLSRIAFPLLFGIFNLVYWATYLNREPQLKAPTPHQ
T7 sequence (P18507 whole entry): T2 sequence (P18507 whole entry)
T7 sequence (P28472 whole entry): T2 sequence (P28472 whole entry)

[8] = Half-life in rat at a dose of 3 mg/kg; assay type: ADME, organism-based; parameters: dose 3 mg/kg; settings: in vivo
How it was run: (§1)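 Plasma concentrations were followed to derive peak level and half-life.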

[9] = Oral bioavailability in rat at a dose of 3 mg/kg; assay type: ADME, organism-based; settings: in vivo, read-out: Bioavailabiility; how it was run: as §1
[10] = Peak plasma concentration in rat at a dose of 3 mg/kg; assay type: ADME, organism-based; parameters: dose 3 mg/kg; settings: read-out: Concentration; how it was run: as §1
[11] = biological target: T4, GABA-A receptor; alpha-1/beta-3/gamma-2 (Homo sapiens); experiment: Maximum percent change compared to GABA EC20 against GABA-A alpha-1-beta-3-gamma-2 receptor; assay type: functional
[12] = biological target: T7, GABA-A receptor; alpha-1/beta-3/gamma-2; experiment: Binding affinity for human GABA-A receptor alpha-4-beta-3-gamma-2 subunits in L(tk-) cells; assay type: cell-based
[13] = biological target: GABA-A receptor; alpha-2/beta-3/gamma-2 (Homo sapiens) (UniProt P18507+P28472+P47869); experiment: Maximum percent change compared to GABA EC20 against GABA-A alpha-2-beta-3-gamma-2 receptor; assay type: functional
[14] = biological target: T1, GABA-A receptor; alpha-5/beta-3/gamma-2 (Homo sapiens); experiment: Maximum percent change compared to GABA EC20 against GABA-A alpha-5-beta-3-gamma-2 receptor; assay type: functional
[15] = biological target: T6, GABA-A receptor; alpha-3/beta-3/gamma-2 (Homo sapiens); experiment: Maximum percent change compared to GABA EC20 against GABA-A alpha-3-beta-3-gamma-2 receptor; assay type: functional

Activity [1]	Ki [2]	Ki [3]	Activity [4]	Ki [5]	Activity [6]	Ki [7]	half-life [8]	bioavailability [9]	Cmax [10]	Efficacy [11]	Ki [12]	Efficacy [13]	Efficacy [14]	Efficacy [15]	Compound
26%	3.1 nM	0.92 nM	-15%	9.7 nM	-13%	32 nM	–	–	–	–	–	–	–	–	Cc1cccc(COc2nn3c(C4CC4)nnc3c3ccccc23)n1
–	12 nM	1.2 nM	–	26 nM	–	–	1 h	33%	179 ng/mL	51%	71 nM	23%	18%	38%	c1ccc(-c2nnc3c4c(c(OCc5ccccn5)nn23)C2CCC4CC2)cc1
